In ChEMBL document CHEMBL4699543, “Preparation and evaluation of soluble epoxide hydrolase inhibitors with improved physical properties and potencies for treating diabetic neuropathic pain” (Bioorg Med Chem, 2020):
Values belong to the compound of their own block, whether it stands above or below them.

Experiments:
[1] = Lipophilicity, logP of compound at 100 uM incubated for 90 mins by HPLC analysis; format: physicochemical; conditions: for logP: 100 µM
[2] = Cmax in mouse at 0.3 mg/kg, po; format: ADME, organism-based; set-up: route oral, dose 0.3 mg/kg; conditions: in vivo
Outline: (§1)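 Mice (n=4) given oral gavage cassette of 4 compounds, each 0.3 mg/kg, dissolved in 20% PEG400 in oleic acid rich triglycerides; plasma PK parameters calculated by one-compartment model.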

[3] = AUC in mouse at 0.3 mg/kg, po; format: ADME, organism-based; set-up: dose 0.3 mg/kg; conditions: in vivo; outline: as §1
[4] = Half life in mouse at 0.3 mg/kg, po; format: ADME, organism-based; conditions: in vivo; outline: as §1
[5] = Tmax in mouse at 0.3 mg/kg, po; format: ADME, organism-based; conditions: in vivo; outline: as §1

logP at […], 100 µM [1]: 3.84
SMILES: CC[C@H](C)C(=O)N1CCC(NC(=O)Nc2ccc(C(F)(F)F)cc2)CC1

logP at […], 100 µM [1]: 4.3
SMILES: Cc1occc1C(=O)N1CCC(NC(=O)Nc2ccc(OC(F)(F)F)cc2)CC1

Cmax [2]: 423 nM | AUC [3]: 10.9 µM·h | half-life [4]: 6.6 h | Tmax [5]: 10 h
SMILES: CC(C)C(=O)N1CCC(NC(=O)Nc2ccc(OC(F)(F)F)c(F)c2)CC1

logP at […], 100 µM [1]: 3.26 | Cmax [2]: 381 nM | AUC [3]: 6.37 µM·h | half-life [4]: 6.3 h | Tmax [5]: 4.2 h
SMILES: O=C(Nc1ccc(OC(F)(F)F)cc1)NC1CCN(C(=O)C2CCOCC2)CC1

logP [1]: 10.62
SMILES: CC[C@H](C)C(=O)N1CCC(NC(=O)Nc2ccc(OC(F)(F)F)c(OC(F)(F)F)c2)CC1

logP at […], 100 µM [1]: 4.19
SMILES: O=C(Nc1ccc(OC(F)(F)F)c(F)c1)NC1CCN(C(=O)C2CC2)CC1

logP at […], 100 µM [1]: 3.26
SMILES: O=C(Nc1ccc(C(F)(F)F)cc1)NC1CCN(C(=O)c2cc[nH]c2)CC1

SMILES: CCC(=O)N1CCC(NC(=O)Nc2ccc(OC(F)(F)F)c(F)c2)CC1
Cmax [2]: 479 nM | AUC [3]: 13 µM·h | half-life [4]: 13 h | Tmax [5]: 6.7 h

Cmax [2]: 166 nM | AUC [3]: 2.17 µM·h | half-life [4]: 3.3 h | Tmax [5]: 5.2 h
SMILES: CC[C@H](C)C(=O)N1CCC(NC(=O)Nc2ccc(OC(F)(F)F)c(F)c2)CC1

logP at […], 100 µM [1]: 5.52
SMILES: O=C(Nc1ccc(C(F)(F)F)c(F)c1)NC1CCN(C(=O)C2(C(F)(F)F)CC2)CC1

logP at […], 100 µM [1]: 3.94
SMILES: O=C(Nc1ccc(C(F)(F)F)c(F)c1)NC1CCN(C(=O)C2CC2)CC1

logP at […], 100 µM [1]: 5.94
SMILES: O=C(Nc1ccc(OC(F)(F)F)c(F)c1)NC1CCN(C(=O)C2(C(F)(F)F)CC2)CC1

logP [1]: 9.02
SMILES: CC[C@H](C)C(=O)N1CCC(NC(=O)Nc2ccc(OC(F)(F)F)c(C(F)(F)F)c2)CC1

logP [1]: 3.22
SMILES: CC[C@H](C)C(=O)N1CCC(NC(=O)Nc2ccc(C(F)(F)F)cn2)CC1

logP at […], 100 µM [1]: 8.07
SMILES: CC[C@H](C)C(=O)N1CCC(NC(=O)Nc2ccc(OC(F)(F)F)c(Br)c2)CC1

logP at […], 100 µM [1]: 3.93
SMILES: O=C(Nc1ccc(OC(F)(F)F)c(F)c1)NC1CCN(C(=O)N2CCOCC2)CC1

logP at […], 100 µM [1]: 3.73 | Cmax [2]: 332 nM | AUC [3]: 5.56 µM·h | half-life [4]: 4.3 h | Tmax [5]: 6.5 h
SMILES: O=C(Nc1ccc(OC(F)(F)F)c(F)c1)NC1CCN(C(=O)C2CCOCC2)CC1

logP at […], 100 µM [1]: 3.52
SMILES: O=C(Nc1ccc(C(F)(F)F)c(F)c1)NC1CCN(C(=O)C2CCOCC2)CC1

logP at […], 100 µM [1]: 5.46
SMILES: CCOC(=O)N1CCC(NC(=O)Nc2ccc(C(F)(F)F)c(F)c2)CC1

Cmax [2]: 112 nM | AUC [3]: 0.785 µM·h | half-life [4]: 3.2 h | Tmax [5]: 2.1 h
SMILES: O=C(Nc1ccc(OC(F)(F)F)c(F)c1)NC1CCN(C(=O)C2CCCOC2)CC1 (stereo not given)

logP at […], 100 µM [1]: 5.94
SMILES: CCOC(=O)N1CCC(NC(=O)Nc2ccc(OC(F)(F)F)c(F)c2)CC1

logP at […], 100 µM [1]: 3.84
SMILES: O=C(Nc1ccc(C(F)(F)F)c(F)c1)NC1CCN(C(=O)C2CCCOC2)CC1 (stereo not given)

logP at […], 100 µM [1]: 3.41
SMILES: O=C(Nc1ccc(C(F)(F)F)cc1)NC1CCN(C(=O)C2CCCOC2)CC1 (stereo not given)

logP at […], 100 µM [1]: 3.76
SMILES: CCC(=O)N1CCC(NC(=O)Nc2ccc(C(F)(F)F)c(F)c2)CC1

logP at […], 100 µM [1]: 3.37
SMILES: O=C(Nc1ccc(C(F)(F)F)cc1)NC1CCN(C(=O)C2=COCC2)CC1

logP at […], 100 µM [1]: 7.7
SMILES: CC[C@H](C)C(=O)N1CCC(NC(=O)Nc2ccc(OC(F)(F)F)c(Cl)c2)CC1

Cmax [2]: 38 nM | AUC [3]: 0.483 µM·h | half-life [4]: 3.1 h | Tmax [5]: 6.5 h
SMILES: O=C(Nc1ccc(OC(F)(F)F)cc1)NC1CCN(C(=O)C2CCCOC2)CC1 (racemic)
